Data from ChEMBL document CHEMBL4765357, “Development of small-molecule inhibitors of fatty acyl-AMP and fatty acyl-CoA ligases in Mycobacterium tuberculosis” (Eur J Med Chem, 2020).
In brackets after ≈: the same amount, converted by molar mass.

Key:
[1] = test system: Mycobacterium tuberculosis; test: (§1) Antimycobacterial activity against isoniazid/rifampicin/ethambutol/pyrazinamide/streptomycin/kanamycin/para-aminosalicylic acid/prothionamide multidrug-resistant Mycobacterium tuberculosis assessed as inhibition of bacterial growth under 7H9 medium condition after 7 to 14 days by broth microdilution method; type: functional; details: time 7-14 day
In short: (§2)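 Clinical MDR/XDR Mtb strains tested by broth microdilution in GAST or 7H9 with tyloxapol (0.05%), BSA fraction V (5 g/L) and NaCl (0.8 g/L) plus a carbon source. Compounds were dosed from DMSO stocks against DMSO vehicle controls. Inoculum was 10⁴-10⁵ cells per assay, with growth monitored at days 7 and 14. MIC is the concentration causing >99% inhibition.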

[2] = test system: Mycobacterium tuberculosis; test: Antimycobacterial activity against isoniazid/rifampicin/ethambutol/para-aminosalicylic acid extensively drug-resistant Mycobacterium tuberculosis assessed as inhibition of bacterial growth under GAST medium condition after 7 to 14 days by broth microdilution method; type: functional; details: time 7-14 day; in short: as §2
[3] = test system: Mycobacterium tuberculosis; test: Antimycobacterial activity against isoniazid/rifampicin/ethambutol/streptomycin/ofloxacin/para-aminosalicylic acid/prothionamide multidrug-resistant Mycobacterium tuberculosis assessed as inhibition of bacterial growth under GAST medium condition after 7 to 14 days by broth microdilution method; type: functional; details: time 7-14 day; in short: as §2
[4] = test system: Mycobacterium tuberculosis; test: as §1, with “GAST” for “7H9”; type: functional; details: time 7-14 day; in short: as §2
[5] = test system: Mycobacterium tuberculosis; test: Antimycobacterial activity against isoniazid/rifampicin/ethambutol/kanamycin/ofloxacin multidrug-resistant Mycobacterium tuberculosis assessed as inhibition of bacterial growth under 7H9 medium condition after 7 to 14 days by broth microdilution method; type: functional; details: time 7-14 day; in short: as §2
[6] = test system: Mycobacterium tuberculosis; test: as §1, with “days in presence of tylo-xapol” for “days”; type: functional; details: time 7-14 day; in short: as §2
[7] = test system: Mycobacterium tuberculosis; test: Antimycobacterial activity against isoniazid/rifampicin/ethambutol/para-aminosalicylic acid extensively drug-resistant Mycobacterium tuberculosis assessed as inhibition of bacterial growth under 7H9 medium condition after 7 to 14 days by broth microdilution method; type: functional; details: time 7-14 day; in short: as §2
[8] = test system: Mycobacterium tuberculosis; test: Antimycobacterial activity against isoniazid/rifampicin/ethambutol/streptomycin/ofloxacin/para-aminosalicylic acid/prothionamide multidrug-resistant Mycobacterium tuberculosis assessed as inhibition of bacterial growth under 7H9 medium condition after 7 to 14 days by broth microdilution method; type: functional; details: time 7-14 day; in short: as §2
[9] = test system: Mycobacterium tuberculosis; test: Antimycobacterial activity against isoniazid/rifampicin/ethambutol/kanamycin/ofloxacin multidrug-resistant Mycobacterium tuberculosis assessed as inhibition of bacterial growth under GAST medium condition after 7 to 14 days by broth microdilution method; type: functional; details: time 7-14 day; in short: as §2
[10] = target: T1, Long-chain-fatty-acid--AMP ligase FadD32 (Mycobacterium tuberculosis (strain ATCC 25618 / H37Rv), UniProt O53580); test: Inhibition of Mycobacterium tuberculosis H37Rv FAAL32 expressed in Escherichia coli BL21(DE3) cells incubated for 2 hrs in presence of [C14] fatty acid by SDS-PAGE analysis; details: read-out: Ki(app)
T1 sequence (O53580 whole entry): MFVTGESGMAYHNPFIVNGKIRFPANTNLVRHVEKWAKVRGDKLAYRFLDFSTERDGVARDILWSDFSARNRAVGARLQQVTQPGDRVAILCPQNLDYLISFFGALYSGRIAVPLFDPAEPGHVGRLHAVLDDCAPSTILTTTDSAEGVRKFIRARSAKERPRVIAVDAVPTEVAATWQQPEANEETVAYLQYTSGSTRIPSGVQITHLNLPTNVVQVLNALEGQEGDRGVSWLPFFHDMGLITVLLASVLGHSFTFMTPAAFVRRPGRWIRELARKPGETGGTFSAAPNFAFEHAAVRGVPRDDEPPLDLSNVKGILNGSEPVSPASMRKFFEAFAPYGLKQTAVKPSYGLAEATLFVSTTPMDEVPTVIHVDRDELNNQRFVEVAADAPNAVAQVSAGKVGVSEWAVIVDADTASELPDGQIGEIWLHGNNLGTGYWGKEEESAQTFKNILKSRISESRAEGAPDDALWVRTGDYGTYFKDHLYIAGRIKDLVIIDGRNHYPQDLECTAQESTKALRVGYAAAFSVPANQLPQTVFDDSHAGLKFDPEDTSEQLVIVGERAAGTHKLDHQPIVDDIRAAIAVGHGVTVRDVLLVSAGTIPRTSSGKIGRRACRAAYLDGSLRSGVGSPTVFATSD

| SMILES | MIC [1] [µM] | MIC [2] [µM] | MIC [3] [µM] | MIC [4] [µM] | MIC [5] [µM] | MIC [6] [µM] | MIC [7] [µM] | MIC [8] [µM] | MIC [9] [µM] | Ki [10] [nM] |
| --- | --- | --- | --- | --- | --- | --- | --- | --- | --- | --- |
| CCCCCCCCCCCC(=O)NS(=O)(=O)OC[C@H]1O[C@@H](n2cnc3c(N)ncnc32)[C@H](O)[C@@H]1O | 12.5 (≈ 6.61 µg/mL) | 6.25 (≈ 3.3 µg/mL) | 12.5 (≈ 6.61 µg/mL) | 25 (≈ 13.2 µg/mL) | 6.25 (≈ 3.3 µg/mL) | 12.5 | 6.25 (≈ 3.3 µg/mL) | 12.5 (≈ 6.61 µg/mL) | 3.13 (≈ 1.65 µg/mL) | – |
| CCCCCCCCCCCCOP(=O)(O)OC[C@H]1O[C@@H](n2cnc3c(N)ncnc32)[C@H](O)[C@@H]1O | – | – | – | – | – | – | – | – | – | 110 |
| C=CCCCCCCCCC(=O)NS(=O)(=O)OC[C@H]1O[C@@H](n2cnc3c(N)ncnc32)[C@H](O)[C@@H]1O | 50 (≈ 25.6 µg/mL) | 3.13 (≈ 1.6 µg/mL) | 3.13 (≈ 1.6 µg/mL) | 3.13 (≈ 1.6 µg/mL) | 625 (≈ 320 µg/mL) | 6.25 | 12.5 (≈ 6.41 µg/mL) | 25 (≈ 12.8 µg/mL) | 3.13 (≈ 1.6 µg/mL) | – |
| Nc1ncnc2c1ncn2[C@@H]1O[C@H](COS(=O)(=O)NC(=O)CCCCCCCCCCOc2ccccc2)[C@@H](O)[C@H]1O | 12.5 (≈ 7.58 µg/mL) | – | 625 (≈ 379 µg/mL) | 6.25 (≈ 3.79 µg/mL) | 12.5 (≈ 7.58 µg/mL) | 12.5 | 12.5 (≈ 7.58 µg/mL) | 50 (≈ 30.3 µg/mL) | – | – |
| CCCCCCCCCCCCCC(=O)NS(=O)(=O)OC[C@H]1O[C@@H](n2cnc3c(N)ncnc32)[C@H](O)[C@@H]1O | 25 (≈ 13.9 µg/mL) | 6.25 (≈ 3.48 µg/mL) | 12.5 (≈ 6.96 µg/mL) | 12.5 (≈ 6.96 µg/mL) | 3.13 (≈ 1.74 µg/mL) | 12.5 | 6.25 (≈ 3.48 µg/mL) | 12.5 (≈ 6.96 µg/mL) | 6.25 (≈ 3.48 µg/mL) | – |
| CCCCCCCCCOCC(=O)NS(=O)(=O)OC[C@H]1O[C@@H](n2cnc3c(N)ncnc32)[C@H](O)[C@@H]1O | 12.5 (≈ 6.63 µg/mL) | 0.78 (≈ 0.414 µg/mL) | 6.25 (≈ 3.32 µg/mL) | 1.56 (≈ 0.828 µg/mL) | 6.25 (≈ 3.32 µg/mL) | 12.5 | 6.25 (≈ 3.32 µg/mL) | 50 (≈ 26.5 µg/mL) | 0.39 (≈ 0.207 µg/mL) | – |
| [N-]=[N+]=NCCCCCCCCCCCC(=O)NS(=O)(=O)OC[C@H]1O[C@@H](n2cnc3c(N)ncnc32)[C@H](O)[C@@H]1O | 50 (≈ 28.5 µg/mL) | 3.13 (≈ 1.78 µg/mL) | 625 (≈ 356 µg/mL) | 3.13 (≈ 1.78 µg/mL) | 625 (≈ 356 µg/mL) | 6.25 | 12.5 (≈ 7.12 µg/mL) | 25 (≈ 14.2 µg/mL) | 3.13 (≈ 1.78 µg/mL) | – |
| NNC(=O)c1ccncc1 [ISONIAZID] | 2 (≈ 0.274 µg/mL) | 4 (≈ 0.549 µg/mL) | 8 (≈ 1.1 µg/mL) | > 8 | 2 (≈ 0.274 µg/mL) | 2 | 2 (≈ 0.274 µg/mL) | 8 (≈ 1.1 µg/mL) | 4 (≈ 0.549 µg/mL) | – |
